T1: Cathepsin G (Homo sapiens, UniProt P08311)
T1 sequence (P08311 whole entry): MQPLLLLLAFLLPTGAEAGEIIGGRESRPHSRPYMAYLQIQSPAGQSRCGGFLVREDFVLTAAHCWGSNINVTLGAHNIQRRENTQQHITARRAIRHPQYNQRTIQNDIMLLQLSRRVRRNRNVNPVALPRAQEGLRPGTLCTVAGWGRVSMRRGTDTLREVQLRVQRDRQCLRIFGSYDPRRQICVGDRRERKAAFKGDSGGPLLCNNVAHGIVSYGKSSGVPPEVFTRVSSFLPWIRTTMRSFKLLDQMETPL

T2: Neutrophil elastase (Homo sapiens, UniProt P08246)
T2 sequence (P08246 whole entry): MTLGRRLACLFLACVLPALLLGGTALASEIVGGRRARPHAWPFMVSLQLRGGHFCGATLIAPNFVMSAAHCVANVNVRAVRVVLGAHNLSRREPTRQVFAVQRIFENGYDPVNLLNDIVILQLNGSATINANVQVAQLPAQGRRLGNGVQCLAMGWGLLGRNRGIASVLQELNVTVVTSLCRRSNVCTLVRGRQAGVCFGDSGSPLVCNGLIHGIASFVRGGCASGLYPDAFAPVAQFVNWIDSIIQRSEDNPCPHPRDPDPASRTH

T3: Neutrophil elastase (Homo sapiens) (UniProt P08246)
T3 sequence (whole entry): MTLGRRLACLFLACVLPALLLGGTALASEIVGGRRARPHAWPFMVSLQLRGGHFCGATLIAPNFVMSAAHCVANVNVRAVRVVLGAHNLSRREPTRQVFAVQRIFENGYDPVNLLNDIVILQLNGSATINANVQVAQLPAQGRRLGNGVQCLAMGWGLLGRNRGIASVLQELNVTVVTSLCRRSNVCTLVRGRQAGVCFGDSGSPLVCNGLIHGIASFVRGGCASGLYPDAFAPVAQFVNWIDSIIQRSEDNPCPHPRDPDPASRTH


Experiments:
[1] = target: T1, Cathepsin G; test: Inhibition of cathepsin G at pH 7.5 in HEPES buffer containing 200 mM NaCl with substrate Suc-Ala-Ala-Pro-Phe-pNA.
In short: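 Wells pre-equilibrated at 37 °C >10 min before enzyme start. A405 followed 15 min. Eight concentrations over a 200-fold span. Ki from competitive fit of vi/vc versus [I].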

[2] = target: T2, Neutrophil elastase; test: Inhibitory activity against human leukocyte elastase
[3] = target: T2, Neutrophil elastase; test: Binding Affinity to inhibit HLE
In short: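 Purified human leukocyte elastase (3 nM final) with 10 µM […] (below Km 200 µM) in 50 mM HEPES, 200 mM NaCl, pH 7.5, 0.3% DMSO. Inhibitor and substrate pre-equilibrated at 37 °C for >10 min, then enzyme added. A405 read for 15 min. Eight inhibitor levels spanning a 200-fold range. Ki from fit of vi/vc to the competitive-inhibition equation.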

[4] = target: Prothrombin (Homo sapiens, UniProt P00734); test: Inhibition of thrombin at pH 7.5 in HEPES buffer containing 200 mM NaCl with substrate Bz-Phe-Val-Arg-pNA.
In short: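 Reaction started with enzyme after >10 min equilibration. A405 rise recorded 15 min. Eight compound levels over a 200-fold range. Ki from competitive-model fit of vi/vc.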

[5] = target: T3, Neutrophil elastase (Homo sapiens); details: 0.2 uM
[6] = target: T3, Neutrophil elastase (Homo sapiens); details: 0.5 uM
[7] = target: T3, Neutrophil elastase (Homo sapiens); details: 1 uM
[8] = substrate: O=C(O)COc1cc(Cc2cc(OCc3ccccc3)c(Cc3cc(OCc4ccccc4)c(Cc4cc(OCc5ccccc5)c(Cc5cc(OCc6ccccc6)c(Cc6cc(O)ccc6OCC(=O)O)cc5OCC(=O)O)cc4OCC(=O)O)cc3OCC(=O)O)cc2OCC(=O)O)c(OCc2ccccc2)cc1CO; details: 0.5 uM
[9] = substrate: O=C(O)COc1cc(Cc2cc(OCc3ccccc3)c(Cc3cc(OCc4ccccc4)c(Cc4cc(OCc5ccccc5)c(Cc5cc(OCc6ccccc6)c(Cc6cc(O)ccc6OCC(=O)O)cc5OCC(=O)O)cc4OCC(=O)O)cc3OCC(=O)O)cc2OCC(=O)O)c(OCc2ccccc2)cc1CO; details: 1 uM
[10] = substrate: O=C(O)COc1cc(Cc2cc(OCc3ccccc3)c(Cc3cc(OCc4ccccc4)c(Cc4cc(OCc5ccccc5)c(Cc5cc(OCc6ccccc6)c(Cc6cc(O)ccc6OCC(=O)O)cc5OCC(=O)O)cc4OCC(=O)O)cc3OCC(=O)O)cc2OCC(=O)O)c(OCc2ccccc2)cc1CO; details: 0.2 uM

| Molecule | Ki [1] [µM] | Ki [2] [µM] | Ki [4] [µM] | other results |
| --- | --- | --- | --- | --- |
| O=C(O)COc1cc(Cc2cc(OCc3ccccc3)c(Cc3cc(OCc4ccccc4)c(Cc4cc(OCc5ccccc5)c(Cc5cc(OCc6ccccc6)c(Cc6cc(O)ccc6OCC(=O)O)cc5OCC(=O)O)cc4OCC(=O)O)cc3OCC(=O)O)cc2OCC(=O)O)c(OCc2ccccc2)cc1CO | > 15 | 0.12 | > 15 | Ki [3]: 0.19 µM; Vm [5]: 0.2 µM; Vm [6]: 0.2 µM; Vm [7]: 0.2 µM |
| O=C(O)COc1cc(Cc2cc(OCc3ccccc3)c(Cc3cc(OCc4ccccc4)c(Cc4cc(OCc5ccccc5)c(Cc5cc(O)ccc5OCC(=O)O)cc4OCC(=O)O)cc3OCC(=O)O)cc2OCC(=O)O)c(OCc2ccccc2)cc1CO | > 15 | 0.13 | 0.75 |  |
| COc1ccc(OCC(=O)O)c(Cc2cc(OCC3CCCCC3)c(Cc3cc(OCC(=O)O)c(Cc4cc(OCC5CCCCC5)c(Cc5cc(OCC(=O)O)c(Cc6cc(OCC7CCCCC7)c(C)cc6OC)cc5OC)cc4OC)cc3OC)cc2OC)c1 | > 15 | 0.02 | > 15 |  |
| COc1cc(CO)c(OCc2ccccc2)cc1Cc1cc(OC)c(Cc2cc(OC)c(Cc3cc(OC)c(Cc4cc(OC)c(Cc5cc(O)ccc5OCC(=O)O)cc4OCc4ccccc4)cc3OCC(=O)O)cc2OCc2ccccc2)cc1OCC(=O)O | 1.5 | 0.2 | > 15 |  |
| COCCOCOc1cc(Cc2cc(OC)c(Cc3cc(OC)c(Cc4cc(OC)c(Cc5cc(OC)c(Cc6cc(OC)ccc6OCC(=O)O)cc5OCOCCOC)cc4OCC(=O)O)cc3OCOCCOC)cc2OCC(=O)O)c(OC)cc1C | > 15 | 1 | 0.24 |  |
| CC(C)(C)c1cc2c(OCC(=O)O)c(c1)Cc1cc(C(C)(C)C)cc(c1OCC(=O)O)Cc1cc(C(C)(C)C)cc(c1OCC(=O)O)Cc1cc(C(C)(C)C)cc(c1OCC(=O)O)Cc1cc(C(C)(C)C)cc(c1OCC(=O)O)Cc1cc(C(C)(C)C)cc(c1OCC(=O)O)Cc1cc(C(C)(C)C)cc(c1OCC(=O)O)Cc1cc(C(C)(C)C)cc(c1OCC(=O)O)C2 |  | 1.3 |  |  |
| O=C(O)COc1cc(Cc2cc(OCc3ccccc3)c(Cc3cc(OCc4ccccc4)c(Cc4cc(O)ccc4OCC(=O)O)cc3OCC(=O)O)cc2OCC(=O)O)c(OCc2ccccc2)cc1CO | > 15 | 8.3 | > 15 |  |
| COc1ccc(OCC(=O)O)c(Cc2cc(O)c(Cc3cc(OCC(=O)O)c(Cc4cc(O)c(Cc5cc(OCC(=O)O)c(Cc6cc(O)c(C)cc6OC)cc5OC)cc4OC)cc3OC)cc2OC)c1 | > 15 | 1.3 | > 15 |  |
| COc1ccc(OCC(=O)O)c(Cc2cc(OCCCc3ccccc3)c(Cc3cc(OCC(=O)O)c(Cc4cc(OCCCc5ccccc5)c(Cc5cc(OCC(=O)O)c(Cc6cc(OCCCc7ccccc7)c(C)cc6OC)cc5OC)cc4OC)cc3OC)cc2OC)c1 | > 15 | 0.1 | 1.7 |  |
| COc1ccc(OCC(=O)O)c(Cc2cc(OCCCCCc3ccccc3)c(Cc3cc(OCC(=O)O)c(Cc4cc(OCCCCCc5ccccc5)c(Cc5cc(OCC(=O)O)c(Cc6cc(OCCCCCc7ccccc7)c(C)cc6OC)cc5OC)cc4OC)cc3OC)cc2OC)c1 | > 15 | 0.017 | 1.4 |  |
| Neutrophil elastase (Homo sapiens), P08246 (protein) MTLGRRLACLFLACVLPALLLGGTALASEIVGGRRARPHAWPFMVSLQLRGGHFCGATLIAPNFVMSAAHCVANVNVRAVRVVLGAHNLSRREPTRQVFAVQRIFENGYDPVNLLNDIVILQLNGSATINANVQVAQLPAQGRRLGNGVQCLAMGWGLLGRNRGIASVLQELNVTVVTSLCRRSNVCTLVRGRQAGVCFGDSGSPLVCNGLIHGIASFVRGGCASGLYPDAFAPVAQFVNWIDSIIQRSEDNPCPHPRDPDPASRTH |  |  |  | Km [8]: 1.1 µM; Km [9]: 2.3 µM; Km [10]: 0.77 µM |

— ChEMBL document CHEMBL1130189, “Anionic- and lipophilic-mediated surface binding inhibitors of human leukocyte elastase” (J Med Chem, 1997)
